The source made the active and inactive calls. No cut-off for these calls is given here.
How the values were obtained:
[1] = test system: T47D; assay: Inhibition of PR-B mRNA gene expression in human T47D cells at 100 nM by syber green assay; type: functional
Procedure, shortened: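 T47D cells in RPMI-1640 with 10% FBS, NEAA, insulin, 37 °C, 5% CO2. Plated two days before transfection without antibiotics. Oligofectamine-mediated duplex RNA transfection at 100 nM final, medium changed at 24 h, harvest five days post-transfection. Total RNA extracted with TRIzol. hPR mRNA quantified by SYBR Green qPCR: 50 °C 2 min, 95 °C 10 min, then 40 cycles of 95 °C 15 s / 60 °C 1 min.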

[2] = test system: T47D; assay: Inhibition of PR-A mRNA gene expression in human T47D cells at 100 nM by syber green assay; type: functional
Procedure, shortened: (§1)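 T47D cells plated at 80,000/well without antibiotics two days before Oligofectamine transfection with agRNA duplex (25 or 100 nM final); medium changed at 24 h, harvest day 5 unless stated otherwise. TRIzol total RNA; PR mRNA by real-time PCR with SYBR Green: 50 °C 2 min, 95 °C 10 min, 40 cycles 95 °C 15 s/60 °C 1 min.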

[3] = test system: T47D; assay: Inhibition of PR-A gene expression in human T47D cells at 25 nM by syber green assay in presence of 10 nM estradiol; type: functional, cell-based
[4] = test system: T47D; assay: Inhibition of PR-B gene expression in human T47D cells at 25 nM by syber green assay in presence of 10 nM estradiol; type: functional, cell-based
[5] = test system: T47D; assay: Inhibition of PR-B gene expression in human T47D cells at 25 nM by syber green assay; type: functional; procedure, shortened: as §1
[6] = test system: T47D; assay: Inhibition of PR-A gene expression in human T47D cells at 25 nM by syber green assay; type: functional; procedure, shortened: as §1

For `Cc1cn(CC(=O)N(CCNC(=O)CN(CCNC(=O)CN(CCNC(=O)CN(CCNC(=O)CN(CCNC(=O)CN(CCNC(=O)CN(CCNC(=O)CN(CCNC(=O)CN(CCNC(=O)CN(CCNC(=O)CN(CCNC(=O)CN(CCNC(=O)CN(CCNC(=O)CN(CCNC(=O)CN(CCNC(=O)CN(CCNC(=O)CN(CCNC(=O)CN(CCNC(=O)CN(CCNC(=O)CN(CCNC(=O)CN)C(=O)Cn2cnc3c(N)ncnc32)C(=O)Cn2cnc3c(=O)[nH]c(N)nc32)C(=O)Cn2cnc3c(N)ncnc32)C(=O)Cn2cnc3c(=O)[nH]c(N)nc32)C(=O)Cn2cnc3c(=O)[nH]c(N)nc32)C(=O)Cn2cnc3c(N)ncnc32)C(=O)Cn2cnc3c(=O)[nH]c(N)nc32)C(=O)Cn2cnc3c(=O)[nH]c(N)nc32)C(=O)Cn2cnc3c(N)ncnc32)C(=O)Cn2cnc3c(=O)[nH]c(N)nc32)C(=O)Cn2cnc3c(=O)[nH]c(N)nc32)C(=O)Cn2ccc(N)nc2=O)C(=O)Cn2cnc3c(=O)[nH]c(N)nc32)C(=O)Cn2ccc(=O)[nH]c2=O)C(=O)Cn2ccc(=O)[nH]c2=O)C(=O)Cn2cnc3c(=O)[nH]c(N)nc32)C(=O)Cn2ccc(=O)[nH]c2=O)C(=O)Cn2ccc(=O)[nH]c2=O)C(=O)Cn2cnc3c(N)ncnc32)CC(=O)NCCN(CC(=O)NCC(=O)O)C(=O)Cn2cc(C)c(=O)[nH]c2=O)c(=O)[nH]c1=O`, the inhibition at 0.1 µM [1] was under 20%, the inhibition at 0.1 µM [2] was under 20% and the inhibition [3] was “Active”. The inhibition [4] was “Active”, the inhibition at 0.025 µM [5] was under 20% and the inhibition at 0.025 µM [6] was under 20%.
`Cc1cn(CC(=O)N(CCNC(=O)CN(CCNC(=O)CN(CCNC(=O)CN(CCNC(=O)CN(CCNC(=O)CN(CCNC(=O)CN(CCNC(=O)CN(CCNC(=O)CN(CCNC(=O)CN(CCNC(=O)CN(CCNC(=O)CN(CCNC(=O)CN(CCNC(=O)CN(CCNC(=O)CN(CCNC(=O)CN(CCNC(=O)CN(CCNC(=O)CN(CCNC(=O)CN(CCNC(=O)CN(CCNC(=O)CN)C(=O)Cn2ccc(=O)[nH]c2=O)C(=O)Cn2ccc(N)nc2=O)C(=O)Cn2ccc(N)nc2=O)C(=O)Cn2ccc(N)nc2=O)C(=O)Cn2ccc(=O)[nH]c2=O)C(=O)Cn2cnc3c(N)ncnc32)C(=O)Cn2cnc3c(=O)[nH]c(N)nc32)C(=O)Cn2cnc3c(N)ncnc32)C(=O)Cn2cnc3c(=O)[nH]c(N)nc32)C(=O)Cn2cnc3c(=O)[nH]c(N)nc32)C(=O)Cn2cnc3c(N)ncnc32)C(=O)Cn2cnc3c(=O)[nH]c(N)nc32)C(=O)Cn2cnc3c(=O)[nH]c(N)nc32)C(=O)Cn2cnc3c(N)ncnc32)C(=O)Cn2cnc3c(=O)[nH]c(N)nc32)C(=O)Cn2cnc3c(=O)[nH]c(N)nc32)C(=O)Cn2ccc(N)nc2=O)C(=O)Cn2cnc3c(=O)[nH]c(N)nc32)C(=O)Cn2ccc(=O)[nH]c2=O)CC(=O)NCCN(CC(=O)NCC(=O)O)C(=O)Cn2cc(C)c(=O)[nH]c2=O)c(=O)[nH]c1=O` was tested, and the inhibition at 0.1 µM [1] was 48%, the inhibition at 0.1 µM [2] was 41% and the inhibition [3] was “Active”. The inhibition [4] was “Active”, the inhibition at 0.025 µM [5] was under 20% and the inhibition at 0.025 µM [6] was under 20%.
`Cc1cn(CC(=O)N(CCNC(=O)CN(CCNC(=O)CN(CCNC(=O)CN(CCNC(=O)CN(CCNC(=O)CN(CCNC(=O)CN(CCNC(=O)CN(CCNC(=O)CN(CCNC(=O)CN(CCNC(=O)CN(CCNC(=O)CN(CCNC(=O)CN(CCNC(=O)CN(CCNC(=O)CN(CCNC(=O)CN(CCNC(=O)CN(CCNC(=O)CN(CCNC(=O)CN(CCNC(=O)CN(CCNC(=O)CN(CCNC(=O)CN)C(=O)Cn2ccc(=O)[nH]c2=O)C(=O)Cn2ccc(N)nc2=O)C(=O)Cn2ccc(=O)[nH]c2=O)C(=O)Cn2cnc3c(=O)[nH]c(N)nc32)C(=O)Cn2cnc3c(=O)[nH]c(N)nc32)C(=O)Cn2ccc(N)nc2=O)C(=O)Cn2ccc(N)nc2=O)C(=O)Cn2cnc3c(N)ncnc32)C(=O)Cn2cnc3c(=O)[nH]c(N)nc32)C(=O)Cn2ccc(=O)[nH]c2=O)C(=O)Cn2ccc(N)nc2=O)C(=O)Cn2ccc(N)nc2=O)C(=O)Cn2cnc3c(N)ncnc32)C(=O)Cn2ccc(N)nc2=O)C(=O)Cn2cnc3c(N)ncnc32)C(=O)Cn2cnc3c(=O)[nH]c(N)nc32)C(=O)Cn2ccc(N)nc2=O)C(=O)Cn2ccc(=O)[nH]c2=O)C(=O)Cn2cnc3c(=O)[nH]c(N)nc32)C(=O)Cn2cc(C)c(=O)[nH]c2=O)CC(=O)O)c(=O)[nH]c1=O` was tested, and the inhibition at 0.1 µM [1] was 100%, the inhibition at 0.1 µM [2] was 97% and the inhibition [3] was “Active”. For the same compound, the inhibition [4] was “Active”, the inhibition at 0.025 µM [5] was 50% and the inhibition at 0.025 µM [6] was 38%.
`Cc1cn(CC(=O)N(CCNC(=O)CN(CCNC(=O)CN(CCNC(=O)CN(CCNC(=O)CN(CCNC(=O)CN(CCNC(=O)CN(CCNC(=O)CN(CCNC(=O)CN(CCNC(=O)CN(CCNC(=O)CN(CCNC(=O)CN(CCNC(=O)CN(CCNC(=O)CN(CCNC(=O)CN(CCNC(=O)CN(CCNC(=O)CN(CCNC(=O)CN(CCNC(=O)CN(CCNC(=O)CN(CCNC(=O)CN)C(=O)Cn2cnc3c(=O)[nH]c(N)nc32)C(=O)Cn2cnc3c(=O)[nH]c(N)nc32)C(=O)Cn2ccc(N)nc2=O)C(=O)Cn2cnc3c(=O)[nH]c(N)nc32)C(=O)Cn2ccc(=O)[nH]c2=O)C(=O)Cn2ccc(=O)[nH]c2=O)C(=O)Cn2cnc3c(=O)[nH]c(N)nc32)C(=O)Cn2ccc(=O)[nH]c2=O)C(=O)Cn2ccc(=O)[nH]c2=O)C(=O)Cn2cnc3c(N)ncnc32)C(=O)Cn2cnc3c(=O)[nH]c(N)nc32)C(=O)Cn2cnc3c(N)ncnc32)C(=O)Cn2cnc3c(N)ncnc32)C(=O)Cn2cnc3c(N)ncnc32)C(=O)Cn2cnc3c(=O)[nH]c(N)nc32)C(=O)Cn2ccc(N)nc2=O)C(=O)Cn2ccc(=O)[nH]c2=O)C(=O)Cn2cnc3c(=O)[nH]c(N)nc32)C(=O)Cn2ccc(=O)[nH]c2=O)CC(=O)NCCN(CC(=O)NCC(=O)O)C(=O)Cn2cc(C)c(=O)[nH]c2=O)c(=O)[nH]c1=O` was tested, and the inhibition at 0.1 µM [1] was under 20%, the inhibition at 0.1 µM [2] was under 20% and the inhibition [3] was “Active”. For the same compound, the inhibition [4] was “Active”, the inhibition at 0.025 µM [5] was under 20% and the inhibition at 0.025 µM [6] was under 20%.
`Cc1cn(CC(=O)N(CCNC(=O)CN(CCNC(=O)CN(CCNC(=O)CN(CCNC(=O)CN(CCNC(=O)CN(CCNC(=O)CN(CCNC(=O)CN(CCNC(=O)CN(CCNC(=O)CN(CCNC(=O)CN(CCNC(=O)CN(CCNC(=O)CN(CCNC(=O)CN(CCNC(=O)CN(CCNC(=O)CN(CCNC(=O)CN(CCNC(=O)CN(CCNC(=O)CN(CCNC(=O)CN(CCNC(=O)CN)C(=O)Cn2cnc3c(N)ncnc32)C(=O)Cn2cnc3c(=O)[nH]c(N)nc32)C(=O)Cn2cnc3c(=O)[nH]c(N)nc32)C(=O)Cn2ccc(N)nc2=O)C(=O)Cn2cnc3c(=O)[nH]c(N)nc32)C(=O)Cn2ccc(=O)[nH]c2=O)C(=O)Cn2ccc(=O)[nH]c2=O)C(=O)Cn2cnc3c(=O)[nH]c(N)nc32)C(=O)Cn2ccc(=O)[nH]c2=O)C(=O)Cn2ccc(=O)[nH]c2=O)C(=O)Cn2cnc3c(N)ncnc32)C(=O)Cn2cnc3c(=O)[nH]c(N)nc32)C(=O)Cn2cnc3c(N)ncnc32)C(=O)Cn2cnc3c(N)ncnc32)C(=O)Cn2cnc3c(N)ncnc32)C(=O)Cn2cnc3c(=O)[nH]c(N)nc32)C(=O)Cn2ccc(N)nc2=O)C(=O)Cn2ccc(=O)[nH]c2=O)C(=O)Cn2cnc3c(=O)[nH]c(N)nc32)CC(=O)NCCN(CC(=O)NCC(=O)O)C(=O)Cn2cc(C)c(=O)[nH]c2=O)c(=O)[nH]c1=O` was tested, and the inhibition at 0.1 µM [1] was 99%, the inhibition at 0.1 µM [2] was 80% and the inhibition [3] was “Active”. For the same compound, the inhibition [4] was “Active”, the inhibition at 0.025 µM [5] was 73% and the inhibition at 0.025 µM [6] was 57%.
With `Cc1cn(CC(=O)N(CCNC(=O)CN(CCNC(=O)CN(CCNC(=O)CN(CCNC(=O)CN(CCNC(=O)CN(CCNC(=O)CN(CCNC(=O)CN(CCNC(=O)CN(CCNC(=O)CN(CCNC(=O)CN(CCNC(=O)CN(CCNC(=O)CN(CCNC(=O)CN(CCNC(=O)CN(CCNC(=O)CN(CCNC(=O)CN(CCNC(=O)CN(CCNC(=O)CN(CCNC(=O)CN(CCNC(=O)CN)C(=O)Cn2cnc3c(N)ncnc32)C(=O)Cn2cnc3c(=O)[nH]c(N)nc32)C(=O)Cn2cnc3c(=O)[nH]c(N)nc32)C(=O)Cn2cnc3c(N)ncnc32)C(=O)Cn2cnc3c(=O)[nH]c(N)nc32)C(=O)Cn2cnc3c(=O)[nH]c(N)nc32)C(=O)Cn2ccc(N)nc2=O)C(=O)Cn2cnc3c(=O)[nH]c(N)nc32)C(=O)Cn2ccc(=O)[nH]c2=O)C(=O)Cn2ccc(=O)[nH]c2=O)C(=O)Cn2cnc3c(=O)[nH]c(N)nc32)C(=O)Cn2ccc(=O)[nH]c2=O)C(=O)Cn2ccc(=O)[nH]c2=O)C(=O)Cn2cnc3c(N)ncnc32)C(=O)Cn2cnc3c(=O)[nH]c(N)nc32)C(=O)Cn2cnc3c(N)ncnc32)C(=O)Cn2cnc3c(N)ncnc32)C(=O)Cn2cnc3c(N)ncnc32)C(=O)Cn2cnc3c(=O)[nH]c(N)nc32)CC(=O)NCCN(CC(=O)NCC(=O)O)C(=O)Cn2cc(C)c(=O)[nH]c2=O)c(=O)[nH]c1=O` the inhibition at 0.1 µM [1] was 68%, the inhibition at 0.1 µM [2] was 52% and the inhibition [3] was “Active”. For the same compound, the inhibition [4] was “Active”, the inhibition at 0.025 µM [5] was 34% and the inhibition at 0.025 µM [6] was under 20%.
